≈ marks a conversion by molar mass, not a printed value.
Key:
Type in all cases: functional
Streptococcus pyogenes [1] = assay: Antimicrobial activity against Streptococcus pyogenes clinical isolate expressing mosaic variant of mef gene by broth microdilution method
In short: (§1)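 Clinical isolates were subcultured from -70°C or 4°C storage onto horse blood agar and grown overnight at 36°C in 5 to 6% CO2. MICs were then measured by CLSI broth microdilution. mef presence was screened by a TaqMan plus/minus assay, and the mef subclass was assigned by sequencing.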

Streptococcus pyogenes [2] = assay: Antimicrobial activity against Streptococcus pyogenes clinical isolate expressing mef(A) gene by broth microdilution method; in short: as §1
Streptococcus pyogenes [3] = assay: Antimicrobial activity against Streptococcus pyogenes clinical isolate expressing mef(E) gene by broth microdilution method; in short: as §1

Structure (SMILES)	MIC (Streptococcus pyogenes [1])	MIC50 (Streptococcus pyogenes [1])	MIC90 (Streptococcus pyogenes [1])	MIC (Streptococcus pyogenes [2])	MIC50 (Streptococcus pyogenes [2])	MIC90 (Streptococcus pyogenes [2])	MIC50 (Streptococcus pyogenes [3])	MIC90 (Streptococcus pyogenes [3])
CN(C)[C@@H]1C(O)=C(C(N)=O)C(=O)[C@@]2(O)C(O)=C3C(=O)c4c(O)cccc4[C@@](C)(O)[C@H]3C[C@@H]12 [TETRACYCLINE]	32 mg/L (≈ 72 µM)	32 mg/L (≈ 72 µM)	32 mg/L (≈ 72 µM)	0.25 mg/L (≈ 0.563 µM)	0.25 mg/L (≈ 0.563 µM)	0.25 mg/L (≈ 0.563 µM)	32 mg/L (≈ 72 µM)	32 mg/L (≈ 72 µM)
CC[C@H]1OC(=O)[C@H](C)[C@@H](O[C@H]2C[C@@](C)(OC)[C@@H](O)[C@H](C)O2)[C@H](C)[C@@H](O[C@@H]2O[C@H](C)C[C@H](N(C)C)[C@H]2O)[C@](C)(O)C[C@@H](C)CN(C)[C@H](C)[C@@H](O)[C@]1(C)O [AZITHROMYCIN]	16 mg/L (≈ 21.4 µM)	16 mg/L (≈ 21.4 µM)	32 mg/L (≈ 42.7 µM)	–	8 mg/L (≈ 10.7 µM)	16 mg/L (≈ 21.4 µM)	8 mg/L (≈ 10.7 µM)	16 mg/L (≈ 21.4 µM)
CC[C@H]1OC(=O)[C@H](C)[C@@H](O[C@H]2C[C@@](C)(OC)[C@@H](O)[C@H](C)O2)[C@H](C)[C@@H](O[C@@H]2O[C@H](C)C[C@H](N(C)C)[C@H]2O)[C@](C)(O)C[C@@H](C)C(=O)[C@H](C)[C@@H](O)[C@]1(C)O [ERYTHROMYCIN]	8 mg/L (≈ 10.9 µM)	8 mg/L (≈ 10.9 µM)	16 mg/L (≈ 21.8 µM)	–	16 mg/L (≈ 21.8 µM)	16 mg/L (≈ 21.8 µM)	8 mg/L (≈ 10.9 µM)	16 mg/L (≈ 21.8 µM)
CC[C@H]1OC(=O)[C@H](C)[C@@H](O[C@H]2C[C@@](C)(OC)[C@@H](O)[C@H](C)O2)[C@H](C)[C@@H](O[C@@H]2O[C@H](C)C[C@H](N(C)C)[C@H]2O)[C@](C)(OC)C[C@@H](C)C(=O)[C@H](C)[C@@H](O)[C@]1(C)O [CLARITHROMYCIN]	–	8 mg/L (≈ 10.7 µM)	8 mg/L (≈ 10.7 µM)	–	8 mg/L (≈ 10.7 µM)	16 mg/L (≈ 21.4 µM)	4 mg/L (≈ 5.35 µM)	8 mg/L (≈ 10.7 µM)
CCC[C@@H]1C[C@@H](C(=O)N[C@@H]([C@H]2O[C@H](SC)[C@H](O)[C@@H](O)[C@H]2O)[C@H](C)Cl)N(C)C1 [CLINDAMYCIN]	–	0.06 mg/L (≈ 0.141 µM)	0.06 mg/L (≈ 0.141 µM)	–	0.06 mg/L (≈ 0.141 µM)	0.25 mg/L (≈ 0.588 µM)	0.25 mg/L (≈ 0.588 µM)	0.25 mg/L (≈ 0.588 µM)
